{"data": "Assay results gathered from unrelated publications", "target": "Mitogen-activated protein kinase kinase kinase 5 (MAP3K5, Homo sapiens, UniProt Q99683)", "One construct used (Q99683 1-1374)": "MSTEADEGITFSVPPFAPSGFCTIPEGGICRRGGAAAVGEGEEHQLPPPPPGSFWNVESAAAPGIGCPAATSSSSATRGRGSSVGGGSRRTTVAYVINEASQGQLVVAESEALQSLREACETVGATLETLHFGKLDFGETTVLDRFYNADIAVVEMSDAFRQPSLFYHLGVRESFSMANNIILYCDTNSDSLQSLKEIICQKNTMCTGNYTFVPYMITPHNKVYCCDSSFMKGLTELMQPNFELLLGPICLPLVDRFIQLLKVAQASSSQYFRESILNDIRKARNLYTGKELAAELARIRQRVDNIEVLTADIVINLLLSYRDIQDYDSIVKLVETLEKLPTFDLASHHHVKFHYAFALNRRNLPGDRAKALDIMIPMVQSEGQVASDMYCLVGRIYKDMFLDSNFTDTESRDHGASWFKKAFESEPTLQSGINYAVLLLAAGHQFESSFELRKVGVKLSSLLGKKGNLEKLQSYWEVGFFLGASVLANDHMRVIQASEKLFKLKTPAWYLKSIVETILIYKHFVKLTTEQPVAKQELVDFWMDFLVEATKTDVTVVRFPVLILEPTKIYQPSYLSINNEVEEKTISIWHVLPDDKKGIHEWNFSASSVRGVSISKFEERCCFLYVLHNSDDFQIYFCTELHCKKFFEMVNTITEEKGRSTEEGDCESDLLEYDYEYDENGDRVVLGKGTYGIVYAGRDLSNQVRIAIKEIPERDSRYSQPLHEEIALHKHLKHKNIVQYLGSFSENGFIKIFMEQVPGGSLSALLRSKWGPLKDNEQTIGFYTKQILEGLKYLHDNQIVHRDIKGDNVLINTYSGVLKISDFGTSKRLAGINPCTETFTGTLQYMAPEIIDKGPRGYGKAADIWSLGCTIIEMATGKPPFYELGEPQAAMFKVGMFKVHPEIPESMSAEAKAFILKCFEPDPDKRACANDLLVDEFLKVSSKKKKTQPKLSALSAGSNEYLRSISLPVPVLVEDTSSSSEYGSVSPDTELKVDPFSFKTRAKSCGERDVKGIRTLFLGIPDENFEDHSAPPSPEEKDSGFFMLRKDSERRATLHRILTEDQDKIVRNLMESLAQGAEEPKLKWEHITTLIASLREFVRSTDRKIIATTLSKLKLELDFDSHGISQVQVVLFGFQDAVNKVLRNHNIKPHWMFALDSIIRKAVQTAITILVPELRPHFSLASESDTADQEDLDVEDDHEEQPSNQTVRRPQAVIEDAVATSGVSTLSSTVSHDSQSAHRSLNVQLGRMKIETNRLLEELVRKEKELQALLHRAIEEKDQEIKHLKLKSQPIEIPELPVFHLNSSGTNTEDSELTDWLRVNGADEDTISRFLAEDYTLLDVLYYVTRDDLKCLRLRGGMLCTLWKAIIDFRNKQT", "note": "Lines come from different studies, so protocols differ."}
{"SMILES": "O=C(Nc1cnn(-c2csc(C(=O)NC3COC3)c2)c1)Nc1c(F)cccc1Cl", "effect on": "enzyme activity", "mode": "inhibitor", "concentration": "5 µM", "quantity": "remaining activity", "result": "91.1%"}
{"SMILES": "CO[C@@H](C)c1c(Nc2ccc([C@@H](N(C)C(=O)C3CCS(=O)(=O)CC3)C(F)(F)F)cc2)cnc2cc(Cl)nn12", "effect on": "cell-free assay", "method": "competition with immobilised ligand", "concentration": "1 µM", "quantity": "remaining binding", "result": "81%"}
{"SMILES": "CCN1CCN(Cc2ccc(NC(=O)c3ccc(C)c(/C=C/c4cnc5[nH]ccc5c4OC)c3)cc2C(F)(F)F)CC1", "effect on": "target engagement in cells", "mode": "inhibitor", "method": "chemoproteomics", "cell line": "A-375", "concentration": "0.5 µM", "quantity": "inhibition", "result": "-26.3%"}
{"SMILES": "c1ccc(CNc2nc(N3CCOc4ccccc43)nc3c2CCCC3)cc1", "effect on": "target engagement in cells", "mode": "inhibitor", "method": "chemoproteomics", "concentration": "20 mM", "quantity": "inhibition", "result": "-10.3%"}
{"SMILES": "FC(F)c1nc2ccccc2n1-c1nc(N2CCOCC2)nc(N2CCOCC2)n1", "effect on": "enzyme activity", "mode": "inhibitor", "concentration": "10 µM", "quantity": "remaining activity", "result": "90%"}
{"SMILES": "Cn1nc(C(F)(F)F)cc1-c1cnc(N2CCc3cc(S(=O)(=O)Nc4c(F)cc(Cl)cc4F)cc(N4CCCC4=O)c32)nc1", "effect on": "cell-free assay", "method": "competition with immobilised ligand", "concentration": "1 µM", "quantity": "remaining binding", "result": "100%"}
{"SMILES": "CCN(CC)CCNC(=O)c1c(C)[nH]c(/C=C2\\C(=O)Nc3ccc(F)cc32)c1C", "effect on": "enzyme activity", "mode": "inhibitor", "concentration": "0.3 µM", "quantity": "inhibition", "result": "4%"}
{"SMILES": "COc1cc(/C=C/C(=O)CC(=O)/C=C/c2ccc(O)c(OC)c2)ccc1O", "effect on": "enzyme activity", "mode": "inhibitor", "concentration": "1 µM", "quantity": "activity vs control", "result": "101%"}
{"SMILES": "O=C1NC(=O)c2cc(Nc3ccc(F)cc3)c(Nc3ccc(F)cc3)cc21", "effect on": "cell-free assay", "concentration": "0.5 µM", "quantity": "remaining signal", "result": "96.6%"}
{"SMILES": "CC(C)c1ccc(NC(=O)c2cccs2)c(-c2nc3ccccc3[nH]c2=O)c1", "effect on": "enzyme activity", "mode": "inhibitor", "concentration": "1 µM", "quantity": "activity vs control", "result": "107%"}
{"SMILES": "CC(C)(C)c1nc(-c2cccc(NS(=O)(=O)c3c(F)cccc3F)c2F)c(-c2ccnc(N)n2)s1", "effect on": "enzyme activity", "mode": "inhibitor", "method": "radiometric", "concentration": "1 µM", "quantity": "remaining activity", "result": "98%"}
{"SMILES": "NS(=O)(=O)c1cc(NC(=O)Cc2ccccc2)ccc1Oc1cccc(Cl)c1", "effect on": "cell-free assay", "method": "competition with immobilised ligand", "concentration": "1 µM", "quantity": "remaining binding", "result": "100%"}
{"SMILES": "CCN1CCC2(CC1)NC(=O)c1c(c3ccc(Cl)c(Cl)c3n1C)C2C#N (racemic)", "effect on": "thermal stability", "method": "DSF", "concentration": "10 µM", "quantity": "ΔTm", "result": "0.1 °C"}
{"SMILES": "Cc1ccc(Nc2nccc(N(C)c3ccc4c(C)n(C)nc4c3)n2)cc1S(N)(=O)=O", "effect on": "enzyme activity", "mode": "inhibitor", "concentration": "0.3 µM", "quantity": "inhibition", "result": "6%"}
{"SMILES": "CCN1CCN(Cc2ccc(NC(=O)c3ccc(C)c(Oc4ccnc5[nH]ccc45)c3)cc2C(F)(F)F)CC1", "effect on": "target engagement in cells", "mode": "inhibitor", "method": "chemoproteomics", "cell line": "A-375", "concentration": "5 µM", "quantity": "inhibition", "result": "-27.1%"}
{"SMILES": "CNCc1ccccc1-c1csc([C@@H](C)Nc2nc(C)nc3cc(OC)c(OC)cc23)c1", "effect on": "cell-free assay", "method": "competition with immobilised ligand", "concentration": "1 µM", "quantity": "remaining binding", "result": "91%"}
{"SMILES": "Cc1sc(C(=O)NC2COC2)cc1-n1cc(NC(=O)Nc2c(F)cccc2Cl)cn1", "effect on": "enzyme activity", "mode": "inhibitor", "concentration": "10 µM", "quantity": "remaining activity", "result": "94%"}
{"SMILES": "Cc1cnc(NC2CCOCC2)nc1-n1cnc(C(=O)NC(CN)c2cc(F)cc(Cl)c2)c1 (stereo not drawn)", "effect on": "enzyme activity", "mode": "inhibitor", "method": "radiometric", "concentration": "1 µM", "quantity": "remaining activity", "result": "105%"}
{"SMILES": "Cn1c2c(c3ccc(Cl)c(Cl)c31)C(C#N)C1(CCN(C(=O)OC(C)(C)C)CC1)NC2=O (racemic)", "effect on": "thermal stability", "method": "DSF", "concentration": "10 µM", "quantity": "ΔTm", "result": "0 °C"}
{"SMILES": "FC(F)(F)Oc1cccc(-c2cnc3ccc(-c4ccncc4)nn23)c1", "effect on": "enzyme activity", "mode": "inhibitor", "method": "radiometric", "concentration": "1 µM", "quantity": "activity vs control", "result": "88%"}
{"SMILES": "COc1cccc2c(NCc3ccccc3)nc(-n3c(N)nc4ccccc43)nc12", "effect on": "target engagement in cells", "mode": "inhibitor", "method": "chemoproteomics", "concentration": "20 mM", "quantity": "inhibition", "result": "-7.6%"}
{"SMILES": "CC(C)(O)[C@H]1CC[C@H](Nc2ccc3ncc(-c4cccc(C(F)(F)F)c4)n3n2)CC1", "effect on": "enzyme activity", "mode": "inhibitor", "concentration": "1 µM", "quantity": "remaining activity", "result": "96.7%"}
{"SMILES": "Cn1c2c(c3ccc(Cl)c(Cl)c31)C(C#N)C(C)(C)NC2=O (stereo not drawn)", "effect on": "thermal stability", "method": "DSF", "concentration": "10 µM", "quantity": "ΔTm", "result": "2.6 °C"}
{"SMILES": "Oc1cccc(-c2nc(N3CCOCC3)c3oc4ncccc4c3n2)c1", "effect on": "enzyme activity", "mode": "inhibitor", "concentration": "10 µM", "quantity": "remaining activity", "result": "101%"}
{"SMILES": "O=C1Nc2ccc(Cl)cc2C1=Cc1cc(Cl)c(O)c(Cl)c1", "effect on": "cell-free assay", "concentration": "0.5 µM", "quantity": "remaining signal", "result": "106%"}
{"SMILES": "Cn1c2c(Cl)c(Cl)ccc2c2cc[nH]c(=O)c21", "effect on": "thermal stability", "method": "DSF", "concentration": "10 µM", "quantity": "ΔTm", "result": "2.1 °C"}
{"SMILES": "CNCc1ccc(-c2cc(-c3nc(-c4ccc(S(=O)(=O)C(C)C)cc4)cnc3N)on2)cc1", "effect on": "enzyme activity", "mode": "inhibitor", "concentration": "2 µM", "quantity": "inhibition", "result": "0%"}
{"SMILES": "Cn1nc(C(=O)NCc2ccc(C(=O)O)cc2)cc1-c1ccc2[nH]ccc2c1", "effect on": "cell-free assay", "method": "competition with immobilised ligand", "concentration": "0.1 µM", "quantity": "remaining binding", "result": "86%"}
{"SMILES": "COc1cc(Nc2cnc(C#N)c(O[C@H](C)CN(C)C)n2)ncc1-c1cnn(C)c1", "effect on": "enzyme activity", "mode": "inhibitor", "method": "radiometric", "concentration": "1 µM", "quantity": "remaining activity", "result": "95%"}
{"SMILES": "CS(=O)(=O)N1CCCC(NC(=O)[C@H](CCC2CCCCC2)NC(=O)c2ccc(CNc3ncnc4c3nnn4-c3ccccc3)cc2)C1 (stereo partly drawn)", "effect on": "cell-free assay", "method": "competition with immobilised ligand", "concentration": "0.1 µM", "quantity": "remaining binding", "result": "100%"}
{"SMILES": "CC1(C)NC(=O)c2[nH]c3c(Cl)c(Cl)ccc3c2C1C#N (stereo not drawn)", "effect on": "thermal stability", "method": "DSF", "concentration": "10 µM", "quantity": "ΔTm", "result": "1.6 °C"}
{"SMILES": "Nc1ncnc2occ(-c3ccc(NC(=O)Nc4cc(C(F)(F)F)ccc4F)cc3)c12", "effect on": "cell-free assay", "mode": "inhibitor", "concentration": "20 µM", "quantity": "remaining signal", "result": "7.8%"}
{"SMILES": "c1ccc(N2CCN(Cc3nc4ccccc4[nH]3)CC2)nc1", "effect on": "binding", "method": "competition with immobilised ligand", "concentration": "1 µM", "quantity": "remaining binding", "result": "93%"}
{"SMILES": "Cn1c2c(c3ccc(Cl)c(Cl)c31)C(C#N)C1(CCOCC1)NC2=O (stereo not drawn)", "effect on": "thermal stability", "method": "DSF", "concentration": "10 µM", "quantity": "ΔTm", "result": "0.4 °C"}
{"SMILES": "CC(=O)N1CCC(c2ccc(C(=O)NC3=NCCN3)cc2C(F)(F)F)CC1", "effect on": "cell-free assay", "method": "competition with immobilised ligand", "concentration": "1 µM", "quantity": "remaining binding", "result": "100%"}
{"SMILES": "CNC(=O)c1cc(Oc2ccc(NC(=O)Nc3ccc(Cl)c(C(F)(F)F)c3)cc2)ccn1", "effect on": "enzyme activity", "mode": "inhibitor", "concentration": "0.3 µM", "quantity": "inhibition", "result": "0%"}
